According to ChEMBL document CHEMBL1133013, “Structure-activity relationships and pharmacokinetic analysis for a series of potent, systemically available biphenylsulfonamide matrix metalloproteinase inhibitors” (J Med Chem, 2000):

How the values were obtained:
[1] = Cmax in rat plasma after single 5 mg/kg oral cassette gavage dose; type: ADME, organism-based; design: dose 5 mg/kg, route oral
In short: (§1)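 Cassette of 5–7 compounds given together as one oral gavage, 5 mg/kg per compound, methyl cellulose suspension, 3 fasted male Wistar rats (80-90 days old). Heparinized plasma taken by jugular cannula predose to 48 h. LC-MS/MS with LLOQ 10 ng/mL. Noncompartmental analysis of individual rats: Cmax/tmax as observed, t1/2 = 0.693/λz, trapezoidal AUC(0-tldc) extrapolated to infinity.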

[2] = Concentration in rat plasma 24 hours after single 5 mg/kg oral cassette gavage dose; type: ADME, organism-based; design: dose 5 mg/kg, route oral; conditions: read-out: C24
[3] = Half life (t1/2) in rats following a single 5 mg/kg oral cassette gavage dose; type: ADME, organism-based; design: dose 5 mg/kg, route oral; conditions: rat, in vivo; in short: as §1
[4] = Pharmacokinetic parameters in rats following a single 5 mg/kg oral cassette gavage dose; type: ADME, organism-based; design: dose 5 mg/kg, route oral; conditions: rat, in vivo, read-out: AUC 0-infinity; in short: as §1
[5] = AUC in rats following a single 5 mg/kg oral cassette gavage dose; type: ADME, organism-based; design: dose 5 mg/kg, route oral; conditions: rat, plasma, read-out: AUC 0-tldc; in short: as §1
[6] = Time to maximal concentration (tmax) in rats following a single 5 mg/kg oral cassette gavage dose; type: ADME, organism-based; design: dose 5 mg/kg, route oral; conditions: rat, in vivo; in short: as §1
Stromelysin-1 = Stromelysin-1 (Homo sapiens, UniProt P08254); assay: In vitro inhibition of recombinant human matrix metalloprotease-3 (MMP-3)
[7] = target: Matrix metalloproteinase-9 (Homo sapiens, UniProt P14780); assay: In vitro inhibition of matrix metalloprotease-9 (MMP-9)
Matrilysin = target: T1, Matrilysin (Homo sapiens, UniProt P09237); assay: In vitro inhibition of matrix metalloprotease-7 (MMP-7)
T1 sequence (P09237 whole entry): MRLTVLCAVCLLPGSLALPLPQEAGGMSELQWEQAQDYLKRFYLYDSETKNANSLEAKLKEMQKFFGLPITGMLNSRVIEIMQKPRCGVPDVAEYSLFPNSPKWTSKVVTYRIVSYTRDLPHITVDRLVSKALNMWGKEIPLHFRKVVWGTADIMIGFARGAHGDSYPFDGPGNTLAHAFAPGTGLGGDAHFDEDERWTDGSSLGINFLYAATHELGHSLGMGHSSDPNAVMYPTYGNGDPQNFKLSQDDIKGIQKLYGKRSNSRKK

Interstitial collagenase = target: T2, Interstitial collagenase (Homo sapiens, UniProt P03956); assay: In vitro inhibition of human recombinant matrix metalloprotease-1 (MMP-1)
T2 sequence (P03956 whole entry): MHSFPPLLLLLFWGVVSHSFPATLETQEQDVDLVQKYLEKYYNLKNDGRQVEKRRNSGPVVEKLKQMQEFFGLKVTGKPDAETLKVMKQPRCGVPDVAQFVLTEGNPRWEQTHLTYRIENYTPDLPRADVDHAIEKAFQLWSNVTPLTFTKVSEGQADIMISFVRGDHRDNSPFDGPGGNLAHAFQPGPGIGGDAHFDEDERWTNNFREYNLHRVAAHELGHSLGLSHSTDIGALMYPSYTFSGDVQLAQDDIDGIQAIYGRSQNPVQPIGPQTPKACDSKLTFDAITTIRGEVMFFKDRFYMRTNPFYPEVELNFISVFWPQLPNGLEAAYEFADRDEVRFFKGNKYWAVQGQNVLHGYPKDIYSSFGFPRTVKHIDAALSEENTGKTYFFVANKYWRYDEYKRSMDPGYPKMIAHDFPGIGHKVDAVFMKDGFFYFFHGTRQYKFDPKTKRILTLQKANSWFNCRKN

[8] = target: 72 kDa type IV collagenase (Homo sapiens, UniProt P08253); assay: In vitro inhibition of matrix metalloprotease-2 (MMP-2)
Collagenase 3 = Collagenase 3 (Homo sapiens, UniProt P45452)

Chain of Matrix metalloproteinase-9 (P14780 whole entry): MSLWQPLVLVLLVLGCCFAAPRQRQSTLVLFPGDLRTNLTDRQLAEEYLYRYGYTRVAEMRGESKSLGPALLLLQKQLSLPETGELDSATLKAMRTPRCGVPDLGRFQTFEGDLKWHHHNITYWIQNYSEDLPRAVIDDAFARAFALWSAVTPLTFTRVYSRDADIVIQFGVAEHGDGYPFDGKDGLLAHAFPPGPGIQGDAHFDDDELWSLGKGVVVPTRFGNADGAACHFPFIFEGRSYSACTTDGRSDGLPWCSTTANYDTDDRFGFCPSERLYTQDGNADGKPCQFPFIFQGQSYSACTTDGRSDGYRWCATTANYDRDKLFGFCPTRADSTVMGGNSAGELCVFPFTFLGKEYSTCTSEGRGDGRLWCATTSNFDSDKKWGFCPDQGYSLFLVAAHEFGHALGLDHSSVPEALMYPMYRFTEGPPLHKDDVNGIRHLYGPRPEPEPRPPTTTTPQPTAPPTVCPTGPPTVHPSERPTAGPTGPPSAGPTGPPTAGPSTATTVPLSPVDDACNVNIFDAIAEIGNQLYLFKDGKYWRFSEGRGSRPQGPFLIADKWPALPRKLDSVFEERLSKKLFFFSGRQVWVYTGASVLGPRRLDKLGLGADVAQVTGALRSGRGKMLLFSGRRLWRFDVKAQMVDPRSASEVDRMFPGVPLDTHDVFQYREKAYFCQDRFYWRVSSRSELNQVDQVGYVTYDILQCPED
Chain of 72 kDa type IV collagenase (P08253 whole entry): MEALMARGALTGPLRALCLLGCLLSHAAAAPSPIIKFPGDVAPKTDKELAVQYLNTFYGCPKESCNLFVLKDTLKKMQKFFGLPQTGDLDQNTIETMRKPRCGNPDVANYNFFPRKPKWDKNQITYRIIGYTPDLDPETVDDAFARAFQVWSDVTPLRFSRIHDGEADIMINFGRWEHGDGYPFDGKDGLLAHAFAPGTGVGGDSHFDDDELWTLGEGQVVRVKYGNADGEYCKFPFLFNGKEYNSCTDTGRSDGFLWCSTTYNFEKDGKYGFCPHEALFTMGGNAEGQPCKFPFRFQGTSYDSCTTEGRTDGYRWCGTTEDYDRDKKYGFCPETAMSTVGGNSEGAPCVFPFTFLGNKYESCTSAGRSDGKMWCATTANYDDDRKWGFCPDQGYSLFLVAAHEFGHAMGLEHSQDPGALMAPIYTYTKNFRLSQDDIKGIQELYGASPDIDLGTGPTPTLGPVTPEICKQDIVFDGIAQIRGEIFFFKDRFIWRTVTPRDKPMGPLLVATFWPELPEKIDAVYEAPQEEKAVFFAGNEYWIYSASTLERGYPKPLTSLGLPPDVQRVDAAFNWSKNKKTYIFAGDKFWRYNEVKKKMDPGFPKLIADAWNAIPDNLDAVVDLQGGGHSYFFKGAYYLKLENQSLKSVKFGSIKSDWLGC
Chain of Stromelysin-1 (P08254 whole entry): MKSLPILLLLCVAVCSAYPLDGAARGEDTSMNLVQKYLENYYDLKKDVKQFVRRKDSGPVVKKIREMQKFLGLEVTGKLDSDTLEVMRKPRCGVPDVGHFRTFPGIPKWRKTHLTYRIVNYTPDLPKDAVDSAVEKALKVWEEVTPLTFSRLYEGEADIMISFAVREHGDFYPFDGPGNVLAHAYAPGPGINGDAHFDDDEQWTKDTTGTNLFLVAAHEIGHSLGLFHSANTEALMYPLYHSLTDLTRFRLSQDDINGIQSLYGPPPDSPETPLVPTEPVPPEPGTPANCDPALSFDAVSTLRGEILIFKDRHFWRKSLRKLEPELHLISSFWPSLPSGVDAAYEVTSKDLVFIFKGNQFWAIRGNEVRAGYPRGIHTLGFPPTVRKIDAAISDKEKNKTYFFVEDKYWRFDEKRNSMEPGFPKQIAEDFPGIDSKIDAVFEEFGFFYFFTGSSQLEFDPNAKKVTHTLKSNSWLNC

SMILES	Cmax [1] [ng/mL]	concentration at 24 h [2] [ng/mL]	half-life [3] [h]	AUC [4] [µg·h/mL]	AUC [5] [µg·h/mL]	Tmax [6] [h]	IC50 (Stromelysin-1) [nM]	IC50 [7] [nM]	IC50 (Matrilysin) [nM]	IC50 (Interstitial collagenase) [nM]	IC50 [8] [nM]	IC50 (Collagenase 3) [nM]
CC(C)[C@@H](NS(=O)(=O)c1ccc(-c2ccc(C#N)cc2)cc1)C(=O)O	12200	4490	12.8	277	256	1.33	5	3800	19000	14000	7	53
CC(C)[C@@H](NS(=O)(=O)c1ccc(-c2ccc(Br)cc2)cc1)C(=O)NO	5930	10	6.78	5.86	5.73	0.33	5	18	140	110	1	2
CC(C)[C@H](NS(=O)(=O)c1ccc(-c2ccc(C#N)cc2)cc1)C(=O)O	17100	5480	12.5	363	289	2.67	6	59000	7000	18000	33	37
CC(C)[C@H](NS(=O)(=O)c1ccc(-c2ccc(Br)cc2F)cc1)C(=O)O	28500	21300	117	4040	1360	1.88	16	4900	2100	3600	5	7
